From ChEMBL document CHEMBL3797175, “Discovery of 6-(difluoro(6-(4-fluorophenyl)-[1,2,4]triazolo[4,3-b][1,2,4]triazin-3-yl)methyl)quinoline as a highly potent and selective c-Met inhibitor” (Eur J Med Chem, 2016)
Calls of active or inactive are those of the source. The calls are words filed in the database; no cut-off is given here.

Columns and labels:
[1] = Selectivity ratio of IC50 for human HCT116 cells to IC50 for human EBC1 cells; assay type: ADME, cell-based; conditions: hct-116
How it was run: (§1)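 Both IC50s in each ratio come from one proliferation assay. Cells were seeded and exposed the next day to a range of concentrations for 72 h, then read by SRB or MTT. IC50s were fitted by four-parameter concentration–response, with each concentration at least in triplicate and at least 2 experiments. BaF3/TPR-Met is murine pre-B BaF3 transfected with TPR-MET and puromycin-selected.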

[2] = Half life in Sprague-Dawley rat at 2 mg/kg, iv administered as single dose; assay type: ADME, organism-based; conditions: in vivo
How it was run: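 Male Sprague Dawley rats (n=3), single dose. iv 2 mg/kg in 1% DMA/9% Cremophor/90% saline. po 10 mg/kg in 0.5% CMC-Na. Where iv was 10 mg/kg: 10% DMSO/10% Tween 80/80% (40% PEG40); po in that case in 10% DMSO/5% Tween 80/85% saline.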

[3] = target: Platelet-derived growth factor receptor alpha (Homo sapiens) (UniProt P16234); assay: Inhibition of recombinant PDGFRalpha (unknown origin) using poly (Glu, Tyr) 4:1 as substrate at 1000 nM incubated for 60 mins by ELISA relative to control
How it was run: (§2)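 Recombinant tyrosine kinases assayed on wells precoated with poly(Glu,Tyr)4:1 (20 µg/mL). ATP 10 µmol/L in HEPES pH 7.4 buffer with MgCl2, MnCl2, Na3VO4 and DTT; compound in 1% DMSO, 1% DMSO as control. Reaction 60 min at 37 °C. Phosphotyrosine detected with PY99 and HRP anti-mouse, o-phenylenediamine, A490. Inhibition % relative to control; two experiments.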

[4] = Selectivity ratio of IC50 for human Bel7404 cells to IC50 for human EBC1 cells; assay type: ADME, cell-based; how it was run: as §1
[5] = Antiproliferative activity against human SGC7901 cells after 72 hrs by SRB or MTT assay; assay type: functional, cell-based; conditions: SGC-7901, 72 h
How it was run: (§3)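 Cells seeded, exposed next day to a range of concentrations for 72 h. Growth read by sulforhodamine B or MTT. IC50 from four-parameter concentration-response fit. Each concentration tested at least in triplicate, with at least 2 experiments.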

[6] = target: T1, Hepatocyte growth factor receptor (Homo sapiens, UniProt P08581); assay: Inhibition of c-Met in HGF stimulated human U87MG cells assessed as reduction in ERK phosphorylation at Threonine 202 at 10 nM after 1 hr by Western blot analysis; assay type: cell-based; conditions: U-87MG ATCC
How it was run: (§4)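 U87MG cells serum-starved 24 h, treated 1 h at 37 °C, then stimulated with HGF 100 ng/mL for 15 min. Lysed in SDS buffer, run on 10% SDS-PAGE and immunoblotted for phospho-ERK1/2 and phospho-AKT; ECL detection.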

[7] = Selectivity ratio of IC50 for human NCI-H1299 cells to IC50 for human MKN45 cells; assay type: ADME, cell-based; how it was run: as §1
[8] = Oral bioavailability in Sprague-Dawley rat at 10 mg/kg administered as single dose; assay type: ADME, organism-based; conditions: in vivo
How it was run: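 Male Sprague-Dawley rats (n=3), single dose. IV 2 mg/kg in 1% DMA/9% Cremophor/90% saline; PO 10 mg/kg in 0.5% CMC-Na. For one compound, IV 10 mg/kg in DMSO/Tween 80/PEG40 and PO 10 mg/kg in 10% DMSO/5% Tween 80/85% saline.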

[9] = target: T1, Hepatocyte growth factor receptor; assay: Inhibition of c-Met phosphorylation at Tyrosine 1234 in human MKN45 cells at 10 nM after 1 hr by Western blot analysis; assay type: cell-based; conditions: MKN-45
How it was run: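 EBC-1 or MKN45 cells treated with compound 1 h at 37 °C without HGF, then lysed in 1× SDS sample buffer. Lysates run on 10% SDS-PAGE and transferred to nitrocellulose. Probed with antibodies to c-Met, phospho-c-Met, phospho-ERK1/2, phospho-AKT, AKT and GAPDH, then HRP secondary. ECL detection.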

[10] = AUC (0 to infinity) in Sprague-Dawley rat at 10 mg/kg, po administered as single dose; assay type: ADME, organism-based; set-up: dose 10 mg/kg, route oral, time infinity; conditions: in vivo
[11] = target: T1, Hepatocyte growth factor receptor; assay: Inhibition of c-Met in HGF stimulated human U87MG cells assessed as reduction in AKT phosphorylation at Serine 473 at 10 nM after 1 hr by Western blot analysis; assay type: cell-based; conditions: U-87MG ATCC; how it was run: as §4
[12] = target: Proto-oncogene tyrosine-protein kinase ROS (Homo sapiens) (UniProt P08922); assay: Inhibition of recombinant ROS1 (unknown origin) using poly (Glu, Tyr) 4:1 as substrate at 1000 nM incubated for 60 mins by ELISA relative to control; how it was run: as §2
NCI-H460 = assay: Antiproliferative activity against human NCI-H460 cells after 72 hrs by SRB or MTT assay; assay type: functional, cell-based; conditions: NCI-H460, 72 h; how it was run: as §3
[13] = target: TPR/MET fusion protein (Mus musculus) (UniProt P16056+F6ZDS4); assay: Inhibition of TPR-MET in mouse BAF3 cells assessed as reduction in AKT phosphorylation at Serine 473 at 10 nM after 1 hr by Western blot analysis; assay type: cell-based
How it was run: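 BaF3 stably expressing TPR-MET (puromycin-selected), grown with IL-3-conditioned medium. Treated 1 h at 37 °C, lysed in SDS sample buffer. 10% SDS-PAGE and immunoblot for phospho-c-Met, phospho-ERK1/2, phospho-AKT and totals; ECL detection.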

[14] = Antitumor activity against human EBC1 cells xenografted in athymic nude mouse assessed as tumor growth inhibition at 12.5 mg/kg, po bid for 21 days measured twice a week during compound dosing relative to control; assay type: functional; conditions: EBC-1, po, 504 h, read-out: TGI
How it was run: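 Nude mice bearing s.c. tumours. Cells were first grown s.c. to 700–800 mm³, then 1.5 mm³ fragments were transplanted s.c. into the right flank. Mice were randomised at 100–200 mm³ (n=6 treated, n=12 vehicle) and dosed orally twice daily for 21 days. Caliper measurement twice weekly; TV = length×width²/2. TGI taken on the final day versus vehicle; Student's t test.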

[15] = target: Proto-oncogene tyrosine-protein kinase Src (Homo sapiens) (UniProt P12931); assay: Inhibition of recombinant c-Src (unknown origin) using poly (Glu, Tyr) 4:1 as substrate at 1000 nM incubated for 60 mins by ELISA relative to control; how it was run: as §2
[16] = Selectivity ratio of IC50 for human MDA-MB-231 cells to IC50 for mouse BAF3 cells expressing TPR-MET; assay type: ADME, cell-based; how it was run: as §1
[17] = Selectivity ratio of IC50 for human U87MG cells to IC50 for mouse BAF3 cells expressing TPR-MET; assay type: ADME, cell-based
[18] = Selectivity ratio of IC50 for human NCI-H358 cells to IC50 for mouse BAF3 cells expressing TPR-MET; assay type: ADME, cell-based; how it was run: as §1
[19] = Selectivity ratio of IC50 for human BGC823 cells to IC50 for human EBC1 cells; assay type: ADME, cell-based; conditions: bgc-823; how it was run: as §1

T1 sequence (P08581 whole entry): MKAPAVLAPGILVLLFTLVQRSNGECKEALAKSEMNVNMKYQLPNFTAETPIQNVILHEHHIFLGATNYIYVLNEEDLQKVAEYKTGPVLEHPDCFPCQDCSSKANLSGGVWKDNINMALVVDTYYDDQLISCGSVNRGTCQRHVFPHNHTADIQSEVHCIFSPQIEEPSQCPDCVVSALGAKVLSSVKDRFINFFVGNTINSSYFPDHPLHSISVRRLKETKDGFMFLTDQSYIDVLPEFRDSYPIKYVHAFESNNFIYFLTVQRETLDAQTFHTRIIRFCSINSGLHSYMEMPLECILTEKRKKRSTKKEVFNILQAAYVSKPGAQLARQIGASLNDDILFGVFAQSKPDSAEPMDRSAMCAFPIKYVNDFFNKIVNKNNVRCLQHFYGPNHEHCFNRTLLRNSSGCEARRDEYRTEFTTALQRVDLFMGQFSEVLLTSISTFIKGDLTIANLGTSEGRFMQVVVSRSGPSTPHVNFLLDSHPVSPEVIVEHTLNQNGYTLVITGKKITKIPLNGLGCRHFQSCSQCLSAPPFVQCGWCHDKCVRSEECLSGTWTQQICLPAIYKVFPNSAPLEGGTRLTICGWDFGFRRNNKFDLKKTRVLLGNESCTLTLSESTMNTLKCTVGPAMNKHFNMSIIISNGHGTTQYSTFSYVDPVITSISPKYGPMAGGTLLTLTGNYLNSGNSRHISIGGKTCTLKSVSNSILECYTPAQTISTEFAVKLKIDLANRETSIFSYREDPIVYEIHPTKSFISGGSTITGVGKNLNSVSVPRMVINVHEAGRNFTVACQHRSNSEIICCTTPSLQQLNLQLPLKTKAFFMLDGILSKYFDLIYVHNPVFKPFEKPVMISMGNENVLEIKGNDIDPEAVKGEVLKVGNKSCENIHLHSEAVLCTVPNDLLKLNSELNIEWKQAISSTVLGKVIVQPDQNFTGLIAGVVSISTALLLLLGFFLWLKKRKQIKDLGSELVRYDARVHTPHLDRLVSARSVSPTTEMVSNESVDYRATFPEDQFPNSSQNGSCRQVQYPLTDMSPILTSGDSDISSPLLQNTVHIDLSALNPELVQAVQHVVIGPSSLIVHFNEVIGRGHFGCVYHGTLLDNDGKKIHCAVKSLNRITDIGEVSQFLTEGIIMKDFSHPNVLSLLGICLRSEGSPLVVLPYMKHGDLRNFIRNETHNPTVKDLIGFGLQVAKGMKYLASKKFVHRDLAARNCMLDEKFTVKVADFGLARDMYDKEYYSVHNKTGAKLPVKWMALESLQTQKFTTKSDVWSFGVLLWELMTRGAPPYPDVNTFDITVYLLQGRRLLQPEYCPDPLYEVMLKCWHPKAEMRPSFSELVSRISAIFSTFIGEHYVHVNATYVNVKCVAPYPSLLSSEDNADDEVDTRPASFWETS
Chain of Proto-oncogene tyrosine-protein kinase Src (Homo sapiens) (P12931 2-536 limits assumed): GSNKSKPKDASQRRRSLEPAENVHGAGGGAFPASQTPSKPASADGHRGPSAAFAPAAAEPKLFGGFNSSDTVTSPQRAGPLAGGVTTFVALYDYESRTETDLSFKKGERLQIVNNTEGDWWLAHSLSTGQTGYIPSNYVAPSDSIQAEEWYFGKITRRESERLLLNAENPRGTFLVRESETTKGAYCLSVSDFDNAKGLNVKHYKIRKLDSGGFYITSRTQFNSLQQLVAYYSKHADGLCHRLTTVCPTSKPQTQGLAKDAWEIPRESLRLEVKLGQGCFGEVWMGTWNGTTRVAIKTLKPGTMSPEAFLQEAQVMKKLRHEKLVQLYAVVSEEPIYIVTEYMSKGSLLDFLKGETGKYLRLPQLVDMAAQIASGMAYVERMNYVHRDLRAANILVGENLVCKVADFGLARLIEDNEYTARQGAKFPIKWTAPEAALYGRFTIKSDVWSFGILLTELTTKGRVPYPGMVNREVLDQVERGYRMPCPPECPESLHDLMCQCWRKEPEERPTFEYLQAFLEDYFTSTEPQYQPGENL
Chain of Proto-oncogene tyrosine-protein kinase ROS (Homo sapiens) (P08922 whole entry): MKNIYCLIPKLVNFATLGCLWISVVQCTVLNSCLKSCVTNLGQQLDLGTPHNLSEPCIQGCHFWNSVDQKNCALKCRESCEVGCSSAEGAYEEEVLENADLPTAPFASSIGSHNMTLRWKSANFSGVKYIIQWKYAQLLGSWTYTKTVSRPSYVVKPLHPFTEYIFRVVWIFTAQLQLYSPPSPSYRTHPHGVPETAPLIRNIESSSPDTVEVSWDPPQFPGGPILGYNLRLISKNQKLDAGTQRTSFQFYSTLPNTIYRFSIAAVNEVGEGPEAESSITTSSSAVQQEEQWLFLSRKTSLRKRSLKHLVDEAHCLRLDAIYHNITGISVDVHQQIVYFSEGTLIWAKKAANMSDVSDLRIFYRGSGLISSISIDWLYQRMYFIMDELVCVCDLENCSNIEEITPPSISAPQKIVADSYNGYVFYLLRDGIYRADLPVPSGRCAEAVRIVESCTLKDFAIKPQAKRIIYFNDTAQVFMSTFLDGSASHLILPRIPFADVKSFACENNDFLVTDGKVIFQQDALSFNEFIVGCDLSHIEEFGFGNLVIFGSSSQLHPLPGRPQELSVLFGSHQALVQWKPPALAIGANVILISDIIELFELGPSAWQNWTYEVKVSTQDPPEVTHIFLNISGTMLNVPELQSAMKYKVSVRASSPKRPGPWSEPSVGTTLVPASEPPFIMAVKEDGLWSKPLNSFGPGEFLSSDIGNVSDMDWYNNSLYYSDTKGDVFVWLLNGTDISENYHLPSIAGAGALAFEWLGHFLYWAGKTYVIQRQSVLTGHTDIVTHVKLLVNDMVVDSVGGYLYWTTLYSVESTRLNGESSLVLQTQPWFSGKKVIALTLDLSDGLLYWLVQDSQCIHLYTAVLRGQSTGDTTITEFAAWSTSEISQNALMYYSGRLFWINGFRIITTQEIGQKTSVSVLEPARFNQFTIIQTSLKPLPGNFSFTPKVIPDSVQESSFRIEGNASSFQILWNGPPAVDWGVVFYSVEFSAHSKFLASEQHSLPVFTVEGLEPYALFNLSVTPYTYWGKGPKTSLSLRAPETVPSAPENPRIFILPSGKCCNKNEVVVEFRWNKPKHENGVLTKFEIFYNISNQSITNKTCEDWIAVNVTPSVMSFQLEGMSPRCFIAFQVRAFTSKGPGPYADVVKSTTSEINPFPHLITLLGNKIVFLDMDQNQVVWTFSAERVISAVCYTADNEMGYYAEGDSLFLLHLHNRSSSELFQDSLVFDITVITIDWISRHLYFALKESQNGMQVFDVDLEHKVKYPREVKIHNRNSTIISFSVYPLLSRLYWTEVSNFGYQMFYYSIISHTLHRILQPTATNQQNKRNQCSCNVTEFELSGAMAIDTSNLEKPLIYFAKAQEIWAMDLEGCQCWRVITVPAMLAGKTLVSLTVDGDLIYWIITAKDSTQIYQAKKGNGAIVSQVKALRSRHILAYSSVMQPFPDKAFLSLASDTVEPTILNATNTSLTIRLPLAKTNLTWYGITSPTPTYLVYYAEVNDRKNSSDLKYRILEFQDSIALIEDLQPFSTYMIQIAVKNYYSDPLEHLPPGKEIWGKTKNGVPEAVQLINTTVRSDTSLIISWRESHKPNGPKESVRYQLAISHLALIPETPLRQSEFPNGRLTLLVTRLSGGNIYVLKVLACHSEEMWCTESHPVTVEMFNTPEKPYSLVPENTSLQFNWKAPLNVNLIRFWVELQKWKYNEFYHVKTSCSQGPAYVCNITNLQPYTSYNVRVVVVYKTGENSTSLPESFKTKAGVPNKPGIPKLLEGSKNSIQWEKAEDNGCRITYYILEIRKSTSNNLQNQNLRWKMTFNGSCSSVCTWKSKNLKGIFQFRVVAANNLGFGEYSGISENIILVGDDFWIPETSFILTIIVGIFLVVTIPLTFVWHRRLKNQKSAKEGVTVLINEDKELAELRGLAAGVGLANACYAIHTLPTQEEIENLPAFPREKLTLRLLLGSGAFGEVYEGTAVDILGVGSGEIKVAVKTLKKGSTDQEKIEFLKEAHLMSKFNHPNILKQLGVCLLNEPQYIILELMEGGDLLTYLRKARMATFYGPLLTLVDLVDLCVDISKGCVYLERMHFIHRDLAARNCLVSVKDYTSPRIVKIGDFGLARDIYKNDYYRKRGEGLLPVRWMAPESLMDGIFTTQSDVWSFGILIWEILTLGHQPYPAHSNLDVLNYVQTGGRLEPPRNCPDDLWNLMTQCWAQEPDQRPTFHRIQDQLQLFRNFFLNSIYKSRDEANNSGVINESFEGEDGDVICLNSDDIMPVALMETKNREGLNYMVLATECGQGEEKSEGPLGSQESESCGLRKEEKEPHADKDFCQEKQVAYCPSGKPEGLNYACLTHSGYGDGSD

- half-life [2]: 1.23 h
- inhibition [3]: 31.4%
- inhibition [6]: Active
- bioavailability [8]: 48.3%
- inhibition [9]: Active
- AUC(0-inf) [10]: 2380 ng·h/mL
- inhibition [11]: Active
- inhibition [12]: 10.6%
- IC50 (NCI-H460): > 10 µM
- inhibition [13]: Active
- inhibition [15]: 13.7%
SMILES: Fc1ccc(-c2cnc3nnc(C(F)(F)c4ccc5ncccc5c4)n3n2)cc1
- Ratio IC50 [1]: 10000
- Ratio IC50 [4]: 10000
- IC50 [5]: > 10 µM
- Ratio IC50 [7]: 10000
- inhibition in vivo at 12.5 mg/kg [14]: 75.6%
- Ratio IC50 [16]: > 10000
- Ratio IC50 [17]: 10000
- Ratio IC50 [18]: 10000
- Ratio IC50 [19]: > 10000
